Screening data: PubChem BioAssay, several laboratories
MC4R ag barr – agonists of human melanocortin 4 receptor (MC4R) beta-arrestin | P32245 | U2OS MC4R beta-arrestin complementation, luminescence; percent of melanotan II response, DMSO zero | activation, % at 8.9 µM | 360,000 compounds, 0.98% hits | AID 540308;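 active means activation above a per-plate cutoff, the mean activation of sample wells on that plate plus 3 SD, cut at about 8% in these data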
Target sequence (P32245 whole entry, looked up): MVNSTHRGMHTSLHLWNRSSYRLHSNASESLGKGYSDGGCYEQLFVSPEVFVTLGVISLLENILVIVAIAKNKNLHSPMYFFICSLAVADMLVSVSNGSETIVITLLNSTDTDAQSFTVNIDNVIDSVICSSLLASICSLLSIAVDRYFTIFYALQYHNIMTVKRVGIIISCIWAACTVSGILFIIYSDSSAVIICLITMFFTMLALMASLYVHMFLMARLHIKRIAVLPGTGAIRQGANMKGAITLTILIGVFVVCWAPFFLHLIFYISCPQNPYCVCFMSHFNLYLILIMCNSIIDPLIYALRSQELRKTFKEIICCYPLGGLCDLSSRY
m5-HT2A agonist – agonists of mouse serotonin 5-HT2A receptor (HTR2A) | AID 624169 | CHO-K1 mHTR2A beta-arrestin complementation, luminescence; percent of 30 µM serotonin response | activation, % at 7.6 µM | 360,000 compounds, 0.66% hits;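 active means activation above a run cutoff, the mean activation of all tested compounds plus 3 SD, cut at about 14% in these data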
PREPL inh – inhibitors of human prolyl oligopeptidase-like enzyme PREPL. Q4J6C6. recombinant PREPL, fluorescence polarization activity-based probe. inhibition, % at 5.96 µM. 320,000 compounds, 0.68% hits; in the data active means inhibition above about 43%
NTR1 agonist – activates human neurotensin receptor 1 | P30989 | NTR1-U2OS beta-arrestin-GFP spot imaging, agonist mode | AID 493036 | activation, % at 20 µM | 330,000 compounds, 0.17% hits;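 active means activation at or above 40% of the spot to cytoplasm intensity ratio, with at least 20 cells analyzed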
Target sequence (P30989 whole entry, looked up): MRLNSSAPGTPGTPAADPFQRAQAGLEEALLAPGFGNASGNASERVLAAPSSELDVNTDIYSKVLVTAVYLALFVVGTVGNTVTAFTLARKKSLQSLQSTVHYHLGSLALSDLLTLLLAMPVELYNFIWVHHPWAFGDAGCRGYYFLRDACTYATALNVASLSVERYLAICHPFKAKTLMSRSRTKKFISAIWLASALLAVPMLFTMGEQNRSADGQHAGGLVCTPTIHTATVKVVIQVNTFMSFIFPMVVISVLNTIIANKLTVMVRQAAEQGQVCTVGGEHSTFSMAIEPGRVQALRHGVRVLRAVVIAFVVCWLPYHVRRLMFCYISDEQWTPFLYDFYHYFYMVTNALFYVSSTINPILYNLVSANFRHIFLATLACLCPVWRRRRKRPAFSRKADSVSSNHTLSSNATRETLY
Hep lipid drop – hepatic lipid droplet formation modulation | AML12 mouse hepatocytes, oleate lipid droplets, BODIPY imaging | inhibition, % at 6.5 µM | 240,000 compounds, 0.4% hits | AID 1656;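 active means lipid droplet intensity inhibited by at least 50%, with more than 500 cells counted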
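Assay system: AML12 mouse liver cells | Compound: 6.5 µM single-point dosing | Schedule: Overnight exposure | Technique: Fluorescence imaging, 20x objective, two fields per well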
MC4R antag cAMP – human MC4R antagonism in cAMP assay. MC4R-expressing cells, MTII-stimulated cAMP, LANCE TR-FRET. P32245. inhibition, % at 6.5 µM. 360,000 compounds, 0.48% hits;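 active means inhibition above its plate's cutoff, the mean of tested wells on that plate plus 3 SD, cut at about 29% in these data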
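material = U2OS cells stably expressing human melanocortin 4 receptor (MC4R) | also added = Melanotan II challenge | dosing = single nominal compound dose of 6.5 µM | detection = TR-FRET with Eu-cAMP and labeled anti-cAMP, 671 nm | replication = singlicate | timing = compound 30 min, challenge 1 h, detection 1 h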
MC4R barr conf – human MC4R beta-arrestin agonism confirmation | activation, % at 8.9 µM | AID 602192 | shares compounds with MC4R ag barr | 2,400 compounds, 31% hits | U2OS MC4R beta-arrestin recruitment, luminescence; scaled DMSO 0%, Melanotan II 100%;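 active means mean activation across replicates above the hit cutoff set in the earlier primary screen, cut at about 8% in these data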
MOR DOR agonist – activates mu-delta opioid heterodimer, MC4R agonist counter-screen; U2OS PathHunter beta-arrestin, beta-gal luminescence; percent of deltorphin B response, DMSO zero; shares compounds with MC4R ag barr; activation, % at 9.2 µM; 2,400 compounds, 5.8% hits;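 active means mean activation across replicates exceeds the hit threshold derived in the earlier primary screen, cut at about 18% in these data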
Each line names hits and unclear results; the compound was inactive in the other large screens (follow-up assays come after a bar, where shown); ! = not active in a repeat. Hits are enriched below; roughly 2.7% of the tested compounds scored in any of these assays.

Cc1ccccc1Cn1ccc(NC(=O)c2cc3nc(-c4ccco4)cc(C(F)(F)F)n3n2)n1	MC4R ag barr 14.8 (no result: Hep lipid drop) | MC4R barr conf inactive | MOR DOR agonist inactive
COc1ccc(-c2cc(NC(C)=O)c3ncc(-c4ccccc4)n3c2)c(OC)c1	MC4R ag barr 32.5 (no result: PREPL inh, NTR1 agonist, Hep lipid drop) | MC4R barr conf 36.7 | MOR DOR agonist inactive
COC(=O)c1sccc1NC(=O)Nc1ccc(Cl)c(Cl)c1	MC4R ag barr 13 | MC4R barr conf inactive | MOR DOR agonist inactive
CNc1nc(N/N=C/c2cc3c(cc2[N+](=O)[O-])OCO3)nc(Nc2ccccc2)n1	MC4R ag barr 25 | MC4R barr conf inactive | MOR DOR agonist inactive
CSc1ccc(NC(=O)NCCCN2CCC(Cc3ccccc3)CC2)cc1	none
CC(C)(C)OC(=O)NCCCC[C@H](NC(=O)c1nc[nH]c1C(=O)NCC(=O)OCc1ccccc1)C(=O)OC(C)(C)C	none
COc1ccc(-c2cc(-c3cc(OC)ccc3O)[nH]n2)cc1	none
CSc1ccc(CCNC(=O)CSc2ccsc2[N+](=O)[O-])cc1	MC4R ag barr 11.2 (no result: Hep lipid drop) | MC4R barr conf inactive | MOR DOR agonist inactive
CCNC(=S)Nc1cc(OCC)c(NC(=O)c2cccs2)cc1OCC	none (no result: NTR1 agonist)
COc1cccc(/C=N/NC(=O)CCn2c3ccccc3c3ccccc32)c1	MC4R ag barr 14 | MC4R barr conf inactive | MOR DOR agonist inactive
COc1ccc(Cn2c(-c3ccccc3)nc3c(c(=O)c4ccccc4n3C)c2=O)cc1	none
CC(C(=O)Nc1ccccc1)c1ccc(-c2ccccc2)c(F)c1 (stereo unspecified)	none
OCCC1CN(Cc2ccc(Oc3ncccn3)cc2)CCN1C1CCCC1 (stereo unspecified)	none
CCc1cc(-c2[nH]ncc2-c2ccc3c(c2)OCO3)c(O)cc1O	MC4R ag barr 19 | MC4R barr conf inactive | MOR DOR agonist inactive
O=C(CNC(=O)c1ccc(Br)o1)Nc1cccc(-c2cnc3ccccc3n2)c1	MC4R ag barr 16 | MC4R barr conf inactive | MOR DOR agonist inactive
Cc1ccc(O)c(C(=O)/C=C/c2ccc3c(c2)OCCO3)c1	MC4R ag barr 21.7 | MC4R barr conf 20.5 | MOR DOR agonist inactive
Cc1ccc(NC(=O)CN(C)C(=O)Cc2ccc(Cl)c(Cl)c2)cc1	none
COC(=O)c1sccc1NC(=O)c1ccc(Cl)s1	MC4R ag barr 12 | MC4R barr conf inactive | MOR DOR agonist inactive
O=C(COc1c(Br)cc(Br)c2cccnc12)Nc1ccccc1F	MC4R ag barr 13 | MC4R barr conf inactive | MOR DOR agonist inactive
COc1ccc(-c2ccc(SCC(=O)Nc3nccs3)nn2)cc1OC	MC4R ag barr 11 | MC4R barr conf inactive | MOR DOR agonist inactive
O=C1CC(=O)N(CCNc2ncc(C(F)(F)F)cc2Cl)C(=O)N1	none (no result: Hep lipid drop)
CC(=O)c1cccc(Nc2nc(-c3sc(N)nc3C)cs2)c1	none
CCOC(=O)c1cccc(Nc2nc(-c3cccnc3)nc3ccccc23)c1	MC4R ag barr 12 (no result: Hep lipid drop) | MC4R barr conf inactive | MOR DOR agonist inactive
Oc1ccc(N2CCN(c3ncnc4sc(-c5ccccc5)cc34)CC2)cc1	MC4R ag barr 47.6 (no result: PREPL inh, NTR1 agonist) | MC4R barr conf 33.7 | MOR DOR agonist inactive
Cn1c(=O)cc(OCCCC(=O)NCCN2CCN(c3ccccc3F)CC2)c2ccccc21	none (no result: Hep lipid drop)
CCOC(=O)c1c(C)[nH]c(C(=O)Cn2nnc(-c3ccccc3)n2)c1C	MC4R ag barr 13 (no result: Hep lipid drop) | MC4R barr conf inactive | MOR DOR agonist inactive
COC[C@H]1CCCN1[C@@H]1CS(=O)(=O)N[C@H]1COCc1ccccc1	none (no result: MC4R ag barr, PREPL inh, NTR1 agonist, Hep lipid drop, MC4R antag cAMP)
CC(C)c1nnc(SCC(=O)N2CCc3ccccc32)n1N	none
O=[N+]([O-])c1cc(C(F)(F)F)ccc1NCCc1c[nH]c2ccc(O)cc12	MC4R ag barr 15 | MC4R barr conf inactive | MOR DOR agonist inactive
CCCCOc1ccc(/C=N/NC(=S)Nc2cccc(C)c2C)cc1	none
COc1ccc(NC(=O)/C(C#N)=C\c2ccc(N3CCOCC3)o2)cc1	none
Cc1[nH]n(-c2ccccc2)c(=O)c1C(C[N+](=O)[O-])c1ccc(Br)cc1 (stereo unspecified)	none
O=C(COC(=O)c1cc(Br)ccc1O)Nc1ccc2c(c1)OCO2	MC4R ag barr 10.3 (no result: Hep lipid drop) | MC4R barr conf inactive | MOR DOR agonist inactive
O=C(O)CNC(=O)C(c1ccccc1)c1ccccc1	none
Cc1c(C(=O)Nc2nccs2)oc2c(Cl)cccc12	MC4R ag barr 21.8 (no result: Hep lipid drop) | MC4R barr conf inactive | MOR DOR agonist inactive
Cc1sc(NC(=O)c2cccc(N3C(=O)CCC3=O)c2)nc1-c1ccccc1	none (no result: Hep lipid drop)
C=CC[C@@H](CC(=O)N(CCO)Cc1ccccc1)C(=O)N[C@H](COC(=O)[C@@H](CC=C)Cc1ccc(F)cc1)c1ccccc1	none (no result: Hep lipid drop)
COCC(C)n1c(C)cc(C(=O)COc2ccc(N(C)S(=O)(=O)c3ccc(NC(C)=O)cc3)cc2)c1C (stereo unspecified)	none (no result: PREPL inh, Hep lipid drop)
COc1ccc(Cl)cc1NC(=S)NNC(=O)C1(C)CC1(Cl)Cl (stereo unspecified)	none
O=C(NC(c1ccc(Cl)cc1)c1ccccn1)C1CCN(CCOc2ccc(Cl)cc2Cl)CC1 (stereo unspecified)	MC4R ag barr 18 (no result: PREPL inh, NTR1 agonist, Hep lipid drop) | MC4R barr conf 24 | MOR DOR agonist inactive
CCN1CCN(Cc2ccc(NC(=O)c3cc(NC(=O)c4cncc(-c5ccc(C#N)cc5)c4)cc(OC)c3)cc2C(F)(F)F)CC1	MC4R ag barr 13.4! | MC4R barr conf 20.0 | MOR DOR agonist inactive
COc1ccc(N2CC(O)=C(c3nc(-c4ccc(F)cc4)cs3)C2=N)cc1Cl	MC4R ag barr 11 | MC4R barr conf 13 | MOR DOR agonist inactive
CCOc1ccc(N2C(=O)CC(NCC#N)C2=O)cc1 (stereo unspecified)	none
CC(=O)c1nn(-c2ccc(Cl)cc2)cc1C(=O)c1ccccc1	MC4R ag barr 18.3 (no result: Hep lipid drop) | MC4R barr conf inactive | MOR DOR agonist inactive
CC(=O)c1ccc2c(c1)Cc1cc(C(C)=O)ccc1-2	MC4R ag barr 14 | MC4R barr conf inactive | MOR DOR agonist inactive
Cc1occc1-c1nnc(SCC(=O)Nc2nc(C(C)(C)C)cs2)o1	MC4R ag barr 12 | MC4R barr conf inactive | MOR DOR agonist inactive
O=C(Nc1ccc2c(c1)Cc1ccccc1-2)c1ccccc1F	MC4R ag barr 11 (no result: Hep lipid drop) | MC4R barr conf inactive | MOR DOR agonist inactive
O=C(Nc1ccc(N2CCN(c3ccc(O)cc3)CC2)cc1)Oc1ccccc1	MC4R ag barr 26 | MC4R barr conf inactive | MOR DOR agonist inactive
C(=C\c1ccccc1)/CN1CCN(C(c2nnnn2C2CCCC2)C2CC2)CC1 (stereo unspecified)	none (no result: MC4R ag barr, PREPL inh, NTR1 agonist, Hep lipid drop, MC4R antag cAMP)
COCCC(=O)Nc1ccc2c(c1)CN(C(=O)CSC)CC2	none
